Measured values taken from publication PMC10472104 (Clinical Cancer Research, 2023).
Entries after “also recorded” stand apart in the source; their conditions may differ.

Assays:
Assay type in all cases: cell-based, human
TC32 cells = experiment: Cell-cycle analysis; conditions: TC32 (Fig. 3A)
CHLA10 cells = experiment: Cell-cycle analysis; conditions: CHLA10 (Fig. 3B)
γH2AX in CHLA10 cells = experiment: γH2AX expression by Western blotting; conditions: CHLA10, 24 hours
γH2AX in TC32 cells = experiment: γH2AX expression by Western blotting; conditions: TC32, 24 hours
Outline: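 Cells grown to 70–80% confluency in six-well plates, settled overnight, serum-starved 24 h, then given DMSO or increasing concentrations of test compound for 24 h. Lysates were transferred to nitrocellulose and blocked. Blots were probed overnight at 4°C with rabbit anti-phospho-H2AX (Ser139) and anti-total H2AX, then 1 h at room temperature with IRDye800CW anti-rabbit, and scanned on an Odyssey imager.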

[1] = tested on: γH2AX foci in CHLA10 cells; experiment: γH2AX foci by immunofluorescence and confocal microscopy; conditions: CHLA10, increasing doses, 24 hours
Outline: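 Cells were fixed in 4% paraformaldehyde 30 min at room temperature and permeabilized with 0.5% Triton-X. They were probed overnight at 4°C with rabbit anti-phospho-H2AX (Ser139), then Alexa Fluor 488 anti-rabbit, and DAPI-mounted. Foci were counted from confocal images.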

[2] = tested on: TC32 and CHLA10 spheroids; experiment: 3D spheroid assays, comparison across both models; conditions: 4 days

`O=C(CCCCCCC(=O)Nc1ccccc1)NO` [vorinostat] was tested, and the cell-cycle arrest induced (TC32 cells) was “G0/G1 cell-cycle arrest”, the cell-cycle arrest induced (CHLA10 cells) was “G0/G1 cell-cycle arrest” and the “γH2AX expression with increasing doses” value (γH2AX in CHLA10 cells) was “induced γH2AX expression in a dose-dependent manner”. The “γH2AX expression with increasing doses” value (γH2AX in TC32 cells) was “induced γH2AX expression in a dose-dependent manner” and the γH2AX foci formation [1] was “milder DNA damage foci formation”.

For `O=C(c1cc(Cc2n[nH]c(=O)c3ccccc23)ccc1F)N1CCN(C(=O)C2CC2)CC1` [olaparib], the “γH2AX expression with increasing doses” value (γH2AX in CHLA10 cells) was “induced γH2AX expression in a dose-dependent manner”, the “γH2AX expression with increasing doses” value (γH2AX in TC32 cells) was “induced γH2AX expression in a dose-dependent manner” and the γH2AX foci formation [1] was “dose-dependent γH2AX foci formation”.

In the case of `Cn1ncnc1[C@H]1c2n[nH]c(=O)c3cc(F)cc(c23)N[C@@H]1c1ccc(F)cc1` [talazoparib], the “spheroid activity compared with kt-3283” value [2] is reported as “equivalent activity; also recorded: equivalent efficacy”.
